From ChEMBL document CHEMBL5329188, “Design, synthesis, and biological evaluation of 3,3'-diindolylmethane N-linked glycoconjugate as a leishmanial topoisomerase IB inhibitor with reduced cytotoxicity” (RSC Med Chem, 2023)
Calls of active or inactive are those of the source. No cut-off for these calls is given here.

Columns and labels:
[1] = tested on: Leishmania donovani; assay: Antileishmanial activity against Leishmania donovani MHOM/IN/80/Dd8 promastigotes assessed as reduction in promastigotes viability incubated for 24 hrs by resazurin-based alamar blue dye assay; format: functional, organism-based; details: MHOM/IN/80/Dd8, 24 h
In short: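 L. donovani DD8 promastigotes, exponential phase, in M199 with 10% heat-inactivated FBS at 24 ± 1 °C, 5×10^6 cells per well. Exposed 24 h to 100, 50, 25, 12.5 and 6.25 μM (1 mM DMSO stocks). Viability read with resazurin (Alamar Blue, 20 μg ml^-1 final), excitation 550 nm and emission 590 nm. Amphotericin B standard. IC50 from curve fit; mean ± SD of three independent experiments.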

[2] = tested on: Leishmania donovani; assay: Inhibition of recombinant Leishmania donovani DNA topoisomerase IB mediated relaxation activity expressed in Escherichia coli BL21 (DE3) cells using supercoiled pHOT1 DNA as substrate at 400 uM incubated for 25 mins by EtBr staining based agarose gel electrophoresis analysis relative to control
In short: (§1)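 His-tagged LdTopILS expressed from pET16b plasmids in E. coli BL21(DE3) (0.5 mM IPTG, 22 °C, 12 h) and Ni-NTA purified. Enzyme mixed with supercoiled pHOT1 at 3:1 molar ratio in 25 mM Tris-Cl pH 7.5, 5% glycerol, 50 mM KCl, 0.5 mM DTT, 10 mM MgCl2, 30 μg ml^-1 BSA for 25 min at 37 °C. Controls: CPT 60 μM and DMSO 4% v/v. Products run on 1% agarose, EtBr stained, relaxed vs supercoiled quantified.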

[3] = tested on: J774.A1; assay: Cytotoxicity against mouse J774.A1 cells assessed as reduction in viability at 20 uM incubated for 20 hrs by MTT assay; format: toxicity, cell-based; details: j774.a1, 20 h
In short: (§2)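 J774A.1 murine macrophages in DMEM, 2×10^4 cells per well, adhered overnight. Treated in triplicate at 100, 50, 30, 20 and 10 μM with 0.1% final DMSO (DMSO negative control, amphotericin B positive control) for 20 h. MTT (2.5 mg ml^-1 in PBS) added for 4 h at 37 °C, formazan dissolved in DMSO, OD 570 nm. CC50 from curve fit; mean ± SD of three independent experiments.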

[4] = tested on: J774.A1; assay: Cytotoxicity against mouse J774.A1 cells assessed as reduction in viability at 10 uM incubated for 20 hrs by MTT assay; format: toxicity, cell-based; details: j774.a1, 20 h; in short: as §2
[5] = Cytotoxicity against mouse J774.A1 cells assessed as reduction in viability incubated for 20 hrs by MTT assay; format: toxicity, cell-based; in short: as §2
[6] = tested on: J774.A1; assay: Cytotoxicity against mouse J774.A1 cells assessed as reduction in viability at 30 uM incubated for 20 hrs by MTT assay; format: toxicity, cell-based; details: j774.a1, 20 h; in short: as §2
[7] = tested on: Leishmania donovani; assay: Inhibition of recombinant Leishmania donovani DNA topoisomerase IB mediated relaxation activity expressed in Escherichia coli BL21 (DE3) cells using supercoiled pHOT1 DNA as substrate at 500 uM incubated for 25 mins by EtBr staining based agarose gel electrophoresis analysis relative to control; in short: as §1
[8] = tested on: J774.A1; assay: Cytotoxicity against mouse J774.A1 cells assessed as reduction in viability at 50 uM incubated for 20 hrs by MTT assay; format: toxicity, cell-based; details: j774.a1, 20 h; in short: as §2
[9] = tested on: Leishmania donovani; assay: Inhibition of recombinant Leishmania donovani DNA topoisomerase IB mediated relaxation activity expressed in Escherichia coli BL21 (DE3) cells using supercoiled pHOT1 DNA as substrate at 500 uM incubated for 25 mins by EtBr staining based agarose gel electrophoresis analysis; in short: as §1
[10] = tested on: Leishmania donovani; assay: Inhibition of recombinant Leishmania donovani DNA topoisomerase IB mediated relaxation activity expressed in Escherichia coli BL21 (DE3) cells using supercoiled pHOT1 DNA as substrate at 60 uM incubated for 25 mins by EtBr staining based agarose gel electrophoresis analysis
In short: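 LdTopILS was co-expressed from pET16bLdTOP1L and pET16bLdTOP1S in E. coli BL21(DE3), induced with 0.5 mM IPTG at OD600 0.6 for 12 h at 22 °C, and Ni-NTA purified. Enzyme and supercoiled pHOT1 (3:1 molar) ran 25 min at 37 °C in 25 mM Tris-Cl pH 7.5, 5% glycerol, 50 mM KCl, 0.5 mM DTT, 10 mM MgCl2, 30 µg/ml BSA. DMSO 4% v/v was the solvent control. Relaxed versus supercoiled bands were quantified on 1% agarose with EtBr.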

SMILES: Brc1ccc(C(c2c[nH]c3ccc(Br)cc23)c2c[nH]c3ccc(Br)cc23)cc1
- IC50 [1]: > 100 µM

SMILES: Fc1ccc(C(c2c[nH]c3cc(Cl)ccc23)c2c[nH]c3cc(Cl)ccc23)cc1
- IC50 [1]: > 100 µM

SMILES: COc1ccc(C(c2c[nH]c3ccccc23)c2c[nH]c3ccccc23)cc1
- IC50 [1]: 54.9 µM

SMILES: O=[N+]([O-])c1ccc(C(c2c[nH]c3ccccc23)c2c[nH]c3ccccc23)cc1
- IC50 [1]: > 100 µM

SMILES: OC[C@H]1O[C@@H](n2cc(C(c3ccc(F)cc3)c3cn([C@@H]4O[C@H](CO)[C@@H](O)[C@@H](O)[C@H]4O)c4ccc(Br)cc34)c3cc(Br)ccc32)[C@H](O)[C@H](O)[C@@H]1O (some centres undefined)
- inhibition [2]: 100%
- Activity [3]: 81.05%
- Activity [4]: 96.25%
- CC50 at 20 h [5]: 89.2 µM
- Activity [6]: 70.11%
- inhibition [7]: 100%
- IC50 [1]: 27.9 µM
- Activity [8]: 69.77%

SMILES: COc1ccc(C(c2c[nH]c3ccc(Br)cc23)c2c[nH]c3ccc(Br)cc23)cc1
- IC50 [1]: > 100 µM

SMILES: Clc1ccc(C(c2c[nH]c3cc(Cl)ccc23)c2c[nH]c3cc(Cl)ccc23)cc1
- IC50 [1]: 53.2 µM

SMILES: O=[N+]([O-])c1ccc(C(c2c[nH]c3cc(Cl)ccc23)c2c[nH]c3cc(Cl)ccc23)cc1
- IC50 [1]: 48.4 µM

SMILES: Fc1ccc(C(c2c[nH]c3ccc(Br)cc23)c2c[nH]c3ccc(Br)cc23)cc1
- Activity [3]: 34.28%
- Activity [4]: 39.59%
- inhibition [9]: inactive
- CC50 at 20 h [5]: 4.45 µM
- Activity [6]: 30.34%
- IC50 [1]: 34.8 µM
- Activity [8]: 21.73%

SMILES: O=[N+]([O-])c1ccc(C(c2c[nH]c3ccc(Br)cc23)c2c[nH]c3ccc(Br)cc23)cc1
- IC50 [1]: 48.5 µM

SMILES: Brc1ccc(C(c2c[nH]c3ccccc23)c2c[nH]c3ccccc23)cc1
- inhibition [9]: inactive
- IC50 [1]: 47 µM

SMILES: Fc1ccc(C(c2c[nH]c3ccccc23)c2c[nH]c3ccccc23)cc1
- Activity [3]: 20.05%
- Activity [4]: 26.23%
- inhibition [9]: inactive
- CC50 at 20 h [5]: 5.71 µM
- Activity [6]: 19.81%
- IC50 [1]: 36.2 µM
- Activity [8]: 15.89%

SMILES: CC(=O)OC[C@H]1O[C@@H](n2cc(C(c3ccc(F)cc3)c3cn([C@@H]4O[C@H](COC(C)=O)[C@@H](OC(C)=O)[C@H](OC(C)=O)[C@H]4OC(C)=O)c4ccc(Br)cc34)c3cc(Br)ccc32)[C@H](OC(C)=O)[C@@H](OC(C)=O)[C@@H]1OC(C)=O
- inhibition [2]: 100%
- inhibition [7]: 100%
- IC50 [1]: 29.1 µM

SMILES: CSc1ccc(C(c2c[nH]c3ccccc23)c2c[nH]c3ccccc23)cc1
- IC50 [1]: > 100 µM

SMILES: Cc1ccc(C(c2c[nH]c3ccccc23)c2c[nH]c3ccccc23)cc1
- IC50 [1]: 54.3 µM

SMILES: Cc1ccc(C(c2c[nH]c3ccc(Br)cc23)c2c[nH]c3ccc(Br)cc23)cc1
- IC50 [1]: 59.2 µM

SMILES: CC[C@@]1(O)C(=O)OCc2c1cc1n(c2=O)Cc2cc3ccccc3nc2-1
- inhibition [10]: Active

SMILES: Clc1ccc2c(C(c3ccc(Br)cc3)c3c[nH]c4cc(Cl)ccc34)c[nH]c2c1
- IC50 [1]: 74.3 µM

SMILES: C[C@@H]1[C@H](O)[C@@H](C)/C=C/C=C/C=C/C=C/C=C/C=C/C=C/[C@H](O[C@@H]2O[C@H](C)[C@@H](O)[C@H](N)[C@@H]2O)C[C@@H]2O[C@](O)(C[C@@H](O)C[C@@H](O)[C@H](O)CC[C@@H](O)C[C@@H](O)CC(=O)O[C@H]1C)C[C@H](O)[C@H]2C(=O)O [AMPHOTERICIN B]
- IC50 [1]: 0.4 µM

SMILES: Fc1ccc2[nH]cc(C(c3ccc(Cl)cc3)c3c[nH]c4ccc(F)cc34)c2c1
- Activity [3]: 33.53%
- Activity [4]: 40.15%
- inhibition [9]: inactive
- CC50 at 20 h [5]: 4.51 µM
- Activity [6]: 32.04%
- IC50 [1]: 31.4 µM
- Activity [8]: 26.14%

SMILES: Clc1ccc(C(c2c[nH]c3ccc(Br)cc23)c2c[nH]c3ccc(Br)cc23)cc1
- inhibition [9]: inactive
- IC50 [1]: 41.8 µM

SMILES: CSc1ccc(C(c2c[nH]c3ccc(Br)cc23)c2c[nH]c3ccc(Br)cc23)cc1
- IC50 [1]: > 100 µM

SMILES: OC[C@H]1O[C@@H](n2ccc3cc(Br)ccc32)[C@H](O)[C@@H](O)[C@@H]1O
- inhibition [7]: > 90%

SMILES: CC(=O)OC[C@H]1O[C@@H](n2ccc3cc(Br)ccc32)[C@H](OC(C)=O)[C@@H](OC(C)=O)[C@@H]1OC(C)=O
- inhibition [7]: > 90%

SMILES: Clc1ccc(C(c2c[nH]c3ccccc23)c2c[nH]c3ccccc23)cc1
- IC50 [1]: 57.1 µM
